Measurements as given in ChEMBL document CHEMBL1127789, “Synthesis, NMDA receptor antagonist activity, and anticonvulsant action of 1-aminocyclobutanecarboxylic acid derivatives” (1994).
Calls of active or inactive are those of the source. No cut-off for these calls is given here.

What was measured:
[1] = Equipotent molar ratio relative to D-AP5 (1.0) on neonatal rat motoneurones; format: functional
Method in brief: (§1)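 Isolated neonatal rat spinal cord in vitro, recording from motoneurones. Antagonist potency is given as an equipotent molar ratio against D-AP5, with D-AP5 set to 1.0.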

[2] = Equipotent molar ratio relative to D-AP5 (1.0) on neonatal rat motoneurones.; format: functional
[3] = Equipotent molar ratio relative to D-AP5 (1.0) on neonatal rat motoneurones.; inactive; format: functional; method in brief: as §1
Mus musculus = test: (§2) Tested for anticonvulsant activity following intracerebroventricular administration against sound-induced clonic convulsions in DBA/2 mice.; format: functional
Method in brief: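 Intracerebroventricular dosing in DBA/2 mice at several doses, 7–11 mice per drug. Mice were exposed to sound, and protection against clonic (audiogenic) seizures was scored. Values were derived from dose–response data with 95% confidence limits. Overt behaviour (ataxia) and rectal temperature were also monitored.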

[4] = as §2; format: functional, Mus musculus
Method in brief: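 Intracerebroventricular injection in DBA/2 mice, 7–11 mice per compound, several doses per compound. Read-out is protection against sound-induced (audiogenic) clonic seizures. Values carry 95% confidence limits. Overt behaviour (ataxia) and rectal temperature were also noted.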

N[C@@H](CCCP(=O)(O)O)C(=O)O
Ratio [1]: 1

N[C@]1(C(=O)O)C[C@H](C(=O)CP(=O)(O)O)C1
Ratio [2]: 0.33

N[C@]1(C(=O)O)C[C@@H](CCP(=O)(O)O)C1
Ratio [2]: 1.1

N[C@]1(C(=O)O)C[C@H](CCC(=O)O)C1
Ratio [1]: 1.8

NC1(C(=O)O)CC([C@@H](O)CP(=O)(O)O)C1 (some centres undefined)
Ratio [2]: 0.39

NC1(C(=O)O)CC([C@H](O)CP(=O)(O)O)C1 (some centres undefined)
Ratio [2]: 1

N[C@]1(C(=O)O)C[C@@H](CCC(=O)O)C1
Ratio [1]: 7.9

N[C@]1(C(=O)O)C[C@H](CCP(=O)(O)O)C1
Ratio [2]: 0.32

N[C@]1(C(=O)O)C[C@@](C(=O)O)(C2CC2C(=O)O)C1 (some centres undefined)
Ratio [3]: inactive

N[C@]1(C(=O)O)C[C@](C(=O)O)(C2CC2C(=O)O)C1 (some centres undefined)
ED50 (Mus musculus): 0.089 µg
ED50 [4]: 0.36 nmol
Ratio [2]: 0.28

N[C@]1(C(=O)O)C[C@@H](C(=O)CP(=O)(O)O)C1
Ratio [2]: 4.2

O=C(O)C1CN(CCCP(=O)(O)O)CCN1 (racemic)
Ratio [2]: 0.2
